Test results: ChEMBL document CHEMBL4422632, “Design of Novel Inhibitors of Human Thymidine Phosphorylase: Synthesis, Enzyme Inhibition, in Vitro Toxicity, and Impact on Human Glioblastoma Cancer” (J Med Chem, 2019)
Activity calls are given as the source filed them. The calls are words filed in the database; no cut-off is given here.

What was measured:
[1] = Cytotoxicity against human HepG2 cells assessed as cell viability at 50 uM after 72 hrs by MTT assay relative to control; format: cell-based; settings: read-out: Activity
Method in brief: (§1)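 Cells grown in DMEM with 10% FBS at 37 °C, 5% CO₂; seeded 2 x 10³ cells/well, adhered 24 h, then exposed 72 h. MTT: 1 mg/mL for 3 h, formazan in DMSO, absorbance 595 nm. NRU: neutral red 25 µg/mL in serum-free medium for 3 h, desorbed in ethanol:acetic acid:water. Viability as % of untreated control; mean ± SEM of three to five independent experiments in triplicate.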

[2] = Cytotoxicity against human HepG2 cells assessed as cell viability at 250 uM after 72 hrs by MTT assay relative to control; format: cell-based; settings: read-out: Activity; method in brief: as §1
[3] = Cytotoxicity against human HepG2 cells assessed as cell viability at 50 uM after 72 hrs by neutral red uptake-based assay relative to control; settings: read-out: Activity; method in brief: as §1
[4] = Cytotoxicity against human HepG2 cells assessed as cell viability at 100 uM after 72 hrs by neutral red uptake-based assay relative to control; settings: read-out: Activity; method in brief: as §1
[5] = Cytotoxicity against African green monkey Vero cells assessed as cell viability at 100 uM after 72 hrs by MTT assay relative to control; format: cell-based; settings: chlorocebus sabaeus, read-out: Activity; method in brief: as §1
[6] = Cytotoxicity against African green monkey Vero cells assessed as cell viability at 500 uM after 72 hrs by MTT assay relative to control; format: cell-based; settings: chlorocebus sabaeus, read-out: Activity; method in brief: as §1
[7] = Cytotoxicity against African green monkey Vero cells assessed as cell viability at 1000 uM after 72 hrs by MTT assay relative to control; format: cell-based; settings: chlorocebus sabaeus, read-out: Activity; method in brief: as §1
[8] = Cytotoxicity against African green monkey Vero cells assessed as cell viability at 250 uM after 72 hrs by neutral red uptake-based assay relative to control; settings: chlorocebus sabaeus, read-out: Activity; method in brief: as §1
[9] = Cytotoxicity against human HaCaT cells assessed as cell viability at 100 uM after 72 hrs by neutral red uptake-based assay relative to control; settings: read-out: Activity; method in brief: as §1
[10] = Cytotoxicity against mouse RAW264.7 cells assessed as cell viability at 500 uM after 72 hrs by MTT assay relative to control; format: cell-based; settings: read-out: Activity
Method in brief: (§2)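 Cells kept in DMEM with 10% heat-inactivated FBS, 1% penicillin-streptomycin and 0.1% fungizone at 37 °C, 5% CO₂. U-87 MG seeded at 2 x 10^3 cells/well, RAW 264.7 at 5 x 10^2, adhered 24 h, then exposed 72 h. MTT: 1 mg/mL for 3 h, formazan in DMSO, A595. NRU: 25 μg/mL dye, 3 h, ethanol:acetic acid:water desorb. Untreated wells = 100%; three to five independent experiments in triplicate.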

[11] = Cytotoxicity against mouse RAW264.7 cells assessed as cell viability at 250 uM after 72 hrs by neutral red uptake-based assay relative to control; settings: read-out: Activity; method in brief: as §2
[12] = Cytotoxicity against human U87MG cells assessed as cell viability at 25 uM after 72 hrs by MTT assay relative to control; format: cell-based, U-87MG ATCC; settings: read-out: Activity; method in brief: as §2
[13] = Cytotoxicity against human U87MG cells assessed as cell viability at 50 uM after 72 hrs by MTT assay relative to control; format: cell-based, U-87MG ATCC; settings: read-out: Activity; method in brief: as §2
[14] = Cytotoxicity against human U87MG cells assessed as cell viability at 100 uM after 72 hrs by MTT assay relative to control; format: cell-based, U-87MG ATCC; settings: read-out: Activity; method in brief: as §1
[15] = Cytotoxicity against human U87MG cells assessed as cell viability at 50 uM after 72 hrs by neutral red uptake-based assay relative to control; design: species or system U-87MG ATCC; settings: read-out: Activity; method in brief: as §2
[16] = Cytotoxicity against human U87MG cells assessed as cell viability at 250 uM after 72 hrs by neutral red uptake-based assay relative to control; design: species or system U-87MG ATCC; settings: read-out: Activity; method in brief: as §2
Cytochrome P450 3A4 = Cytochrome P450 3A4 (Homo sapiens, UniProt P08684); assay: Inhibition of CYP3A4 in human liver microsomes by HPLC-MS/MS analysis; format: ADME
Cytochrome P450 3A4, sequence (P08684 whole entry): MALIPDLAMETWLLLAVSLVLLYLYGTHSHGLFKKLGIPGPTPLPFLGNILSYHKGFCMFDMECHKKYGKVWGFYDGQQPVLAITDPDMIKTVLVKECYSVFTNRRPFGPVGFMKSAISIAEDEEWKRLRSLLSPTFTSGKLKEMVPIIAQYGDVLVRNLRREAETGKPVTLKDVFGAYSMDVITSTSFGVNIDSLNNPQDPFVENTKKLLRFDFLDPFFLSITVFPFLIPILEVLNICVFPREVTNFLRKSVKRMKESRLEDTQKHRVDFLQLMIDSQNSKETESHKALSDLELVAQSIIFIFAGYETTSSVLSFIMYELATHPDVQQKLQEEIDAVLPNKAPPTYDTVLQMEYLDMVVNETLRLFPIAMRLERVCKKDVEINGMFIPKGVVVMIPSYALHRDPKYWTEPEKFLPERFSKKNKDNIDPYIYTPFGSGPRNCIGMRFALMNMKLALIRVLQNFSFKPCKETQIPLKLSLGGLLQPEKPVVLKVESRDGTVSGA

Cytochrome P450 2C9 = Cytochrome P450 2C9 (Homo sapiens, UniProt P11712); assay: Inhibition of CYP2C9 in human liver microsomes by HPLC-MS/MS analysis; format: ADME
Cytochrome P450 2C9, sequence (P11712 whole entry): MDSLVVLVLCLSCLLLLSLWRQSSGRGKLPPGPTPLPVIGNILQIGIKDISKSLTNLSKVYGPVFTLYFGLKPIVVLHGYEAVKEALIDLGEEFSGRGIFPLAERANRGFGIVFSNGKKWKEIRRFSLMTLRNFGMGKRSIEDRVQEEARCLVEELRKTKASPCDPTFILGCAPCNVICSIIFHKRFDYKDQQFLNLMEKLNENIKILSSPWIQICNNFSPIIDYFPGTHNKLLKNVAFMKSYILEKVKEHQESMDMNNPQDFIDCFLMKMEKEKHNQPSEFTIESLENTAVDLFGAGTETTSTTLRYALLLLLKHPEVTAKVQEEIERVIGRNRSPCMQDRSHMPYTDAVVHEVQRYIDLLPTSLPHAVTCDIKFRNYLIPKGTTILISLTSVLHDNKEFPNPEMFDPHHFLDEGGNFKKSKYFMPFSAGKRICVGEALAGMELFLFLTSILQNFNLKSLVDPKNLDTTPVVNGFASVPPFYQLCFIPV

[17] = Tmax in CF1 mouse at 50 mg/kg, ip by non-compartmental analysis; format: ADME, organism-based; settings: in vivo
[18] = AUC (0 to infinity) in CF1 mouse at 50 mg/kg, ip by non-compartmental analysis; format: ADME, organism-based; design: dose 50 mg/kg, time infinity, route intraperitoneal; settings: in vivo
Method in brief: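 Male CF1 mice received a single ip injection of 50 mg/kg in 0.9% saline; 3 animals per time point, killed 0.03, 0.08, 0.25, 0.5, 1 and 2 h after dosing; blood collected in heparin tubes.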

[19] = AUCM (0 to infinity) in CF1 mouse at 50 mg/kg, ip by non-compartmental analysis; format: ADME, organism-based; settings: in vivo
U-87 MG [20] = assay: Antitumor activity against human U87MG cells xenografted in BALB/c nude mouse assessed as tumor growth inhibition 50 mg/kg/day, ip administered for 14 days; format: functional, organism-based; settings: U-87MG ATCC
Method in brief: (§3)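 5 x 10⁵ U-87 MG cells implanted subcutaneously in right flank of male BALB/c nude mice; at about 50 mm³, randomized to saline or ip 50 mg/kg/day, with temozolomide 50 mg/kg/day in the combination arm, for 14 days. Relative tumor volume = volume on day / day 0; TGI on day 14 = [1 − RTV treated/RTV control] x 100. Two-way ANOVA with Bonferroni.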

U-87 MG [21] = assay: Antitumor activity against human U87MG cells xenografted in BALB/c nude mouse assessed as tumor growth inhibition 50 mg/kg/day, ip administered for 14 days co-treated with temozolamide; format: functional, organism-based; settings: U-87MG ATCC; method in brief: as §3
[22] = Toxicity in nude BALB/c mouse xenografted with human U87MG cells assessed as reduction in body weight at 50 mg/kg, […]; format: organism-based; settings: in vivo, ip, 120 h
U-87 MG [23] = assay: Anti-angiogenic activity in tumor of human U87MG cells xenografted in nude BALB/c mouse assessed as reduction in VEGF staining at 50 mg/kg, ip administered for 14 days by immunohistochemistry; format: functional, organism-based; settings: U-87MG ATCC
Method in brief: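 Male nude mice bearing subcutaneous right-flank xenografts of 5 x 10⁵ U-87 MG cells; dosing began at about 50 mm³ tumors, ip daily for 14 days. Tumors formalin-fixed, paraffin sections 3 µm; citrate pH 6 antigen retrieval at 95-98 °C; primary antibody overnight at 4 °C, HRP secondary, DAB. Positive area quantified by optical density at x200, 4 images per tumor; mean ± SEM, one-way ANOVA with Dunnett.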

U-87 MG [24] = assay: Induction of apoptosis in human U87MG cells xenografted in BALB/c nude mouse assessed as caspase-3 levels at 50 mg/kg, ip after 14 days by immunohistochemistry; format: functional, organism-based; settings: U-87MG ATCC
Method in brief: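 Male BALB/c nude mice implanted subcutaneously with 5 x 10⁵ U-87 MG cells in the right flank. Treated IP at 50 mg/kg/day for 14 days, with saline controls, starting once tumors reached about 50 mm³. Tumors fixed in formaldehyde and cut at 3 µm. Citrate pH 6 antigen retrieval.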

U-87 MG [25] = assay: Anti-angiogenic activity in tumor of human U87MG cells xenografted in nude BALB/c mouse assessed as reduction in number of blood vessels at 50 mg/kg, ip administered for 14 days by hematoxylin and eosin-staining based light microscopy co-treated with temozolamide; format: functional, organism-based; settings: U-87MG ATCC
Method in brief: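 U-87 MG flank xenografts (5 x 10⁵ cells) in male nude mice; ip treatment daily from about 50 mm³ for 14 days, with temozolomide at 50 mg/kg/day in the co-treatment arm. Vessel density counted on HE-stained 3 µm sections by hot-spot method, mean of four fields per tumor at x200, avoiding gross haemorrhage. One-way ANOVA/Dunnett.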

Q: For `O=c1[nH]c(CNC(CO)CO)c(I)c(=O)[nH]1`, which viability at 72 h, 50 µM [1] is on record?
A: Its viability at 72 h, 50 µM is 100%.

Q: What about the viability at 72 h, 250 µM [2] of the same compound?
A: The viability at 72 h, 250 µM was 100%.

Q: What about the viability at 72 h, 50 µM [3] of the same compound?
A: Its viability at 72 h, 50 µM is 103%.

Q: And the viability at 72 h, 100 µM [4]?
A: Its viability at 72 h, 100 µM is 102%.

Q: What about the viability at 72 h, 100 µM [5] of the same compound?
A: The viability at 72 h, 100 µM was 96%.

Q: And the viability at 72 h, 500 µM [6]?
A: Its viability at 72 h, 500 µM is 84%.

Q: And the viability at 72 h, 1000 µM [7]?
A: Its viability at 72 h, 1000 µM is 75%.

Q: And the viability at 72 h, 250 µM [8]?
A: The viability at 72 h, 250 µM was 103%.

Q: What about the viability at 72 h, 100 µM [9] of the same compound?
A: The viability at 72 h, 100 µM was 104%.

Q: And the viability at 72 h, 500 µM [10]?
A: Its viability at 72 h, 500 µM is 91%.

Q: And the viability at 72 h, 250 µM [11]?
A: The viability at 72 h, 250 µM was 85%.

Q: What about the viability at 72 h, 25 µM [12] of the same compound?
A: Its viability at 72 h, 25 µM is 101%.

Q: What about the viability at 72 h, 50 µM [13] of the same compound?
A: The viability at 72 h, 50 µM was 97%.

Q: And the viability at 72 h, 100 µM [14]?
A: The viability at 72 h, 100 µM was 96%.

Q: And the viability at 72 h, 50 µM [15]?
A: Its viability at 72 h, 50 µM is 101%.

Q: What about the viability at 72 h, 250 µM [16] of the same compound?
A: The viability at 72 h, 250 µM was 98%.

Q: What about the IC50 (Cytochrome P450 3A4) of the same compound?
A: Its IC50 is greater than 100 µM.

Q: And the IC50 (Cytochrome P450 2C9)?
A: The IC50 was greater than 100 µM.

Q: And the Tmax [17]?
A: The Tmax was 4.8 min.

Q: What about the AUC [18] of the same compound?
A: Its AUC is 17400 ng·h/mL.

Q: And the AUMC [19]?
A: Its AUMC is 7.6 µg·h²/mL.

Q: What about the TGI (U-87 MG [20]) of the same compound?
A: Its TGI is “Active”.

Q: What about the TGI (U-87 MG [21]) of the same compound?
A: The TGI was “Active”.

Q: And the Activity [22]?
A: The Activity was “Non-Toxic”.

Q: What about the Activity (U-87 MG [23]) of the same compound?
A: Its Activity is “Active”.

Q: And the Activity (U-87 MG [24])?
A: The Activity was “inactive”.

Q: And the Activity (U-87 MG [25])?
A: Its Activity is “Active”.
